Experimental data from different studies.
Lines come from different studies, so protocols differ.
MAOA: Amine oxidase [flavin-containing] A (MAOA, Homo sapiens, UniProt P21397)
ADRA1A: Alpha-1A adrenergic receptor (ADRA1A, Homo sapiens, UniProt P35348)
Tspo: Translocator protein (Tspo, Rattus norvegicus, UniProt P16257)
PRMT3: Protein arginine N-methyltransferase 3 (PRMT3, Homo sapiens, UniProt O60678)
Rps6ka1: Ribosomal protein S6 kinase alpha-1 (Rps6ka1, Rattus norvegicus, UniProt Q63531)
LDHA: L-lactate dehydrogenase A chain (LDHA, Homo sapiens, UniProt P00338)
VIPR1: Vasoactive intestinal polypeptide receptor 1 (VIPR1, Homo sapiens, UniProt P32241)

SMILES	target	test	setting	inhibition [%]
N#Cc1ccc(NC(=O)c2ccc3c(c2)OCO3)cc1	MAOA	enzyme activity, inhibitor	1 µM, 20 min	38
CCN(CC)c1ccc(C2Nc3ccc(C(=O)c4ccccc4)cc3NC3=C2C(=O)CC(C)(C)C3)cc1 (stereo not drawn)	ADRA1A	ligand displacement, radioligand	10 µM	17
CCCNc1nc2ccccc2n1Cc1ccc(Cl)cc1	Tspo	cell-free assay	10 µM	49.2
N=C(NCCCSC[C@H]1O[C@@H](n2cnc3c(NCCCc4ccccc4)ncnc32)[C@H](O)[C@@H]1O)Nc1ccccc1	PRMT3	enzyme activity, inhibitor, fluorescence	10 µM	4.92
CNC(=O)c1cc(Oc2ccc(NC(=O)Nc3ccc(Cl)c(C(F)(F)F)c3)cc2)ccn1	Rps6ka1	enzyme activity, inhibitor	0.3 µM	11
Cc1ccc(C(=O)Nc2ccc([N+](=O)[O-])cc2C(F)(F)F)cc1	MAOA	enzyme activity, inhibitor	1 µM, 20 min	10
COC(=O)CN=c1scc(-c2ccccc2)n1-c1ccccc1C	LDHA	enzyme activity, inhibitor, fluorescence	100 µM, pH 7.2	43
O=C(Nc1ccc([N+](=O)[O-])cc1[N+](=O)[O-])c1ccccc1O	MAOA	enzyme activity, inhibitor	1 µM, 20 min	49
N=C(NCCCSC[C@H]1O[C@@H](n2cnc3c(NCCCc4ccccc4)ncnc32)[C@H](O)[C@@H]1O)NCC1CCC1	PRMT3	enzyme activity, inhibitor, fluorescence	10 µM	0
COc1cc(NC(C)=O)c(Cl)cc1C(=O)Nc1nccs1	ADRA1A	cell-free assay	10 µM	13.9
Nc1ncnc2c1ncn2[C@@H]1O[C@H](CSCCNC(=O)NCc2ccccc2)[C@@H](O)[C@H]1O	Protein arginine N-methyltransferase 5 (PRMT5, Homo sapiens, UniProt O14744)	enzyme activity, inhibitor, radiometric	10 µM	> 95
COC(=O)CN=c1scc(-c2ccccc2)n1-c1ccc(OC)cc1	LDHA	enzyme activity, inhibitor, fluorescence	100 µM, pH 7.2	49
Oc1cccc(Nc2nc(-c3ccc(F)cc3F)cs2)c1	Tspo	ligand displacement, radioligand	10 µM	63
Cc1ccc(Nc2nccc(N(C)c3ccc4c(C)n(C)nc4c3)n2)cc1S(N)(=O)=O	Rps6ka1	enzyme activity, inhibitor	10 µM	41
O=C(Nc1ccc([N+](=O)[O-])cc1Cl)c1ccc2c(c1)OCO2	MAOA	enzyme activity, inhibitor	1 µM, 20 min	9
COc1ccc(/C=C/C(=O)N2CCc3ccccc3C2)cc1OC	MAOA	enzyme activity, inhibitor, fluorescence	62.5 µM	11.3
CN1CC(Oc2cnc(C#N)cc2-c2ccn3nc(NC(=O)C4CC4)cc3c2)C1	Cyclin-dependent kinase-like 4 (CDKL4, Homo sapiens, UniProt Q5MAI5)	enzyme activity, inhibitor	1 µM	-9
COC(=O)CN=c1scc(-c2ccccc2)n1-c1ccccc1[N+](=O)[O-]	LDHA	enzyme activity, inhibitor, fluorescence	100 µM, pH 7.2	53

SMILES	target	test	setting	inhibition [%]
COc1cc([N+](=O)[O-])ccc1NC(=O)c1ccccc1O	MAOA	enzyme activity, inhibitor	1 µM, 20 min	9
O=C(c1ccc(Cl)cc1)N(Cc1ccccc1)C1CCCCC1	VIPR1	cell-free assay	10 µM	-0.7
O=C(Nc1ccc(OC(F)(F)F)cc1)c1cc(Cl)ccc1O	MAOA	enzyme activity, inhibitor	1 µM, 20 min	74
CCN(c1cc(C#CCN2CCOCC2)cc(C(=O)NCc2c(C)cc(C)[nH]c2=O)c1C)[C@H]1CC[C@H](N(C)CCOC)CC1	PRMT3	enzyme activity, inhibitor	1 µM	10
O=C1N=C(N2CCCCN2)S/C1=C\c1ccc(F)cc1O	VIPR1	ligand displacement, radioligand	10 µM	11
N=C(NCCCSC[C@H]1O[C@@H](n2cnc3c(NCCCc4ccccc4)ncnc32)[C@H](O)[C@@H]1O)NC1CCCC1	PRMT3	enzyme activity, inhibitor, fluorescence	10 µM	-23.3
CC[C@H](C)[C@H](NC(=O)[C@H](CCC(N)=O)NC(=O)[C@H](CC(C)C)NC(=O)[C@H](CCSC)NC(=O)[C@H](CCCCN)NC(=O)[C@H](CO)NC(=O)[C@H](CO)NC(=O)[C@H](CCSC)NC(=O)[C@H](CC(C)C)NC(=O)[C@H](CC(N)=O)NC(=O)[C@@H](NC(=O)[C@@H](NC(=O)[C@H](CO)NC(=O)[C@H](CC(C)C)NC(=O)[C@H](CS)NC(=O)[C@H](CCCNC(=N)N)NC(=O)[C@H](CC(=O)O)NC(=O)[C@H](Cc1c[nH]c2ccccc12)NC(=O)[C@H](Cc1ccccc1)NC(=O)[C@H](C)NC(=O)[C@H](CCC(=O)O)NC(=O)[C@@H](N)CCCCN)C(C)C)[C@@H](C)CC)C(=O)N[C@@H](CC(N)=O)C(=O)N[C@@H](C)C(=O)O	Cyclin-dependent kinase 5, with p25 (CDK5, Homo sapiens, UniProt Q00535)	enzyme activity, inhibitor, radiometric	500 µM	72
CCN(CC)CCNC(=O)c1c(C)[nH]c(/C=C2\C(=O)Nc3ccc(F)cc32)c1C	Cyclin-dependent kinase-like 2 (CDKL2, Homo sapiens, UniProt Q92772)	binding, competition with immobilised ligand	10 µM	92
O=C(OC(C(F)(F)F)C(F)(F)F)N1CCC(CCn2nnc3ccccc32)CC1	Fatty-acid amide hydrolase 1 (Faah, Rattus norvegicus, UniProt P97612)	enzyme activity, inhibitor	10 µM	47
N=C(NCCCSC[C@H]1O[C@@H](n2cnc3c(NCCCc4ccccc4)ncnc32)[C@H](O)[C@@H]1O)NC1CCC1	PRMT3	enzyme activity, inhibitor, fluorescence	10 µM	-37.6
O=C(Nc1cc(Cl)cc(Cl)c1)c1cc(Cl)ccc1O	MAOA	enzyme activity, inhibitor	1 µM, 20 min	4
N#Cc1cc(Cn2c(N3CCCC3)nc3ccccc32)ccc1F	Tspo	cell-free assay	10 µM	76.7
C#CCNC(=N)NCCCSC[C@H]1O[C@@H](n2cnc3c(NCCCc4ccccc4)ncnc32)[C@H](O)[C@@H]1O	PRMT3	enzyme activity, inhibitor, fluorescence	10 µM	6.56
CNC(=O)[C@@]12C[C@@H]1[C@@H](n1cnc3c(NC)nc(C#Cc4ccc(Cl)s4)nc31)[C@H](O)[C@@H]2O	Tspo	ligand displacement, radioligand	10 µM	60 to 70
N=C(NCCCSC[C@H]1O[C@@H](n2cnc3c(NCCCc4ccccc4)ncnc32)[C@H](O)[C@@H]1O)NCCc1ccccc1	PRMT3	enzyme activity, inhibitor, fluorescence	10 µM	1.64
O=C(Nc1ccccc1)c1ccccc1O	MAOA	enzyme activity, inhibitor	1 µM, 20 min	28
N=C(NCCCSC[C@H]1O[C@@H](n2cnc3c(NCCCc4ccccc4)ncnc32)[C@H](O)[C@@H]1O)NCC1CC1	PRMT3	enzyme activity, inhibitor, fluorescence	10 µM	-19.4
COc1ccc2c(c1)[C@H](NCCC(C)C)C[C@H]2c1ccc(Cl)c(Cl)c1 (relative stereo)	Glutathione reductase, mitochondrial (GSR, Homo sapiens, UniProt P00390)	enzyme activity, inhibitor	25 µM	< 12
